Legend:
[1] = biological target: human butyrylcholinesterase (Homo sapiens, UniProt P06276); assay: BChE inhibition, modified Ellman's spectrophotometric method; type: biochemical
MAO-A = biological target: T1, MAO-A (Homo sapiens, UniProt P21397); assay: MAO-A inhibition, in vitro fluorometric method; type: biochemical
T1 sequence (P21397 1-527): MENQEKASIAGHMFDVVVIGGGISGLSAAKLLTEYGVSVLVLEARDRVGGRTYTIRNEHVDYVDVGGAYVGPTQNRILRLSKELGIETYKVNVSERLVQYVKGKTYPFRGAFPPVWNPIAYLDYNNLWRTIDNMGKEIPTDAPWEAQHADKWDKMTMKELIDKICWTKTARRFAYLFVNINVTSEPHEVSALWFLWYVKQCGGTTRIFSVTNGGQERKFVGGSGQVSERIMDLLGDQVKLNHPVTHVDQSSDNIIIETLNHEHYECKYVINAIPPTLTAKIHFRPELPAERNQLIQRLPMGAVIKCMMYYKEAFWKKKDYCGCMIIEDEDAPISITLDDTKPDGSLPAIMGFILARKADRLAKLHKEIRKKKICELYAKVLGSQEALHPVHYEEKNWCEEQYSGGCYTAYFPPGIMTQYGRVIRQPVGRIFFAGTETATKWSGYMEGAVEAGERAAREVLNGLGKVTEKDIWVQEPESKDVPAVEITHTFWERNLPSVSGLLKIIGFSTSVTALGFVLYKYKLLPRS

beta amyloid 1–42 (Aβ42) = beta amyloid 1–42 (Aβ42) (Homo sapiens, UniProt P05067); assay: fluorometric beta amyloid 1–42; type: biochemical; details: read-out: Percent inhibition of beta amyloid 1–42 (Aβ42) peptide aggregation
Sequence of beta amyloid 1–42 (Aβ42) (P05067 672-713): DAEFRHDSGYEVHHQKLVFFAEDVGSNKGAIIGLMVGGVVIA

Cytotoxicity, MTT assay = type: cell-based; details: mouse, NIH/3T3 mouse embryonic fibroblast cells
In short: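 NIH/3T3 mouse embryonic fibroblasts, incubated according to the supplier's recommendation, were seeded at 1 × 10⁴ cells per well. Viability was read by MTT assay following the group's previously described standard procedure.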

[2] = biological target: Human acetylcholinesterase (Homo sapiens, UniProt P22303); assay: AChE inhibition, modified Ellman's spectrophotometric method; type: biochemical; details: read-out: AChE % inhibition, 10^−3 M
Sequence of Human acetylcholinesterase (P22303 32-614): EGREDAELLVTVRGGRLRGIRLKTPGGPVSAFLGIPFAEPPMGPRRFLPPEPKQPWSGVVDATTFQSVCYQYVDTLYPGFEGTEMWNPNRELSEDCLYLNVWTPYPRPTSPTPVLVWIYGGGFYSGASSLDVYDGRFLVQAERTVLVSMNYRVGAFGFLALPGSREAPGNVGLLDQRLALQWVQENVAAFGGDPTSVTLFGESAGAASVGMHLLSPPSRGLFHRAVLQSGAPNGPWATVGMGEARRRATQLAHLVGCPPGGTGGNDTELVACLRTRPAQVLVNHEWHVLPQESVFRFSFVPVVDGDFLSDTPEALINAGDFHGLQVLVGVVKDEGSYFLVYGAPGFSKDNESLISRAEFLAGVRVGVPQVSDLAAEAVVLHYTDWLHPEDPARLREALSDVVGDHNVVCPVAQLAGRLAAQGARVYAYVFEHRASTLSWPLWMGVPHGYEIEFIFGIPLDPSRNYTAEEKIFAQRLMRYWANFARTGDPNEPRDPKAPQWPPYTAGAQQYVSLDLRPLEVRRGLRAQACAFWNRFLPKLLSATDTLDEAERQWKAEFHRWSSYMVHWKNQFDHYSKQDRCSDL

Sequence of human butyrylcholinesterase (P06276 29-602): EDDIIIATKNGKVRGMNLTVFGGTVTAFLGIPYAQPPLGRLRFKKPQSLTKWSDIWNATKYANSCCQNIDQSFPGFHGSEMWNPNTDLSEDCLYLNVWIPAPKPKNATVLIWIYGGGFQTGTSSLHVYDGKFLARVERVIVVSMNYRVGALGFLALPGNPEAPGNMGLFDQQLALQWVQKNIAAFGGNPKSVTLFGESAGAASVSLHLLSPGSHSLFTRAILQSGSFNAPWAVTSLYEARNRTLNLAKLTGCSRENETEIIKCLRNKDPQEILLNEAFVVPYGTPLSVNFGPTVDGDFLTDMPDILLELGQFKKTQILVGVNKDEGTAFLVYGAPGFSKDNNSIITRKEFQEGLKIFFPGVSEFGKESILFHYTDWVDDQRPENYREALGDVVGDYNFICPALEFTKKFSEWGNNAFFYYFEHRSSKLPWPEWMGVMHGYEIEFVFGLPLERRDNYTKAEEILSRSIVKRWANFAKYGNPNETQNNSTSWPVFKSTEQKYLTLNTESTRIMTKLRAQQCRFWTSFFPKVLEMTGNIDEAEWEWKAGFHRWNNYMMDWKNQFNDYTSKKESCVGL

## CN(C)CCN1CCN(Cc2ccc(C(=O)Nc3nc4ccccc4s3)cc2)CC1 [4f, N-(Benzo[d]thiazol-2-yl)-4-((4-(2-(dimethylamino)ethyl)piperazine-1-yl)methyl)benzamide]
[1]
  IC50: > 1000 µM
[1]; read-out: BChE % inhibition
  inhibition at 100 µM: 32.8 ± 0.6%
  inhibition at 1000 µM: 45.3 ± 0.9%
MAO-A
  IC50: > 100 µM
MAO-A; read-out: MAO-A % inhibition
  inhibition at 100 µM: 41.3 ± 0.9%
  inhibition at 1000 µM: 67.9 ± 1.1%
Beta amyloid 1–42 (Aβ42)
  inhibition at 0.01 µM: 58.6 ± 1.1%
  inhibition at 0.1 µM: 80.8 ± 2.1%
  inhibition at 1 µM: 90.6 ± 3.1%
  inhibition at 10 µM: 97.3 ± 3.2%
Cytotoxicity, MTT assay
  IC50: 72.9 ± 2.7 µM
[2]
  inhibition at 1000 µM: 96.4 ± 1.4%

Source: article PMC9389372 (RSC Advances, 2022)
